Source: PubChem BioAssay (Broad Institute)
E-sel inducer: E-selectin induction on HUVECs. HUVEC E-selectin immunofluorescence imaging; normalized: neutral wells 0, TNF-alpha wells 100. activation, % at 7.58 µM. 0.37% of 260,000 active;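 active means mean E-selectin-positive cell signal at least 10% of the positive control, reached in at least 60% of replicates, without over 20% cell loss; inconclusive means no rule given, readout overlaps actives, possibly toxicity-flagged; inactive means the rest, including those meeting only one limit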
Target sequence (P16581 whole entry, looked up): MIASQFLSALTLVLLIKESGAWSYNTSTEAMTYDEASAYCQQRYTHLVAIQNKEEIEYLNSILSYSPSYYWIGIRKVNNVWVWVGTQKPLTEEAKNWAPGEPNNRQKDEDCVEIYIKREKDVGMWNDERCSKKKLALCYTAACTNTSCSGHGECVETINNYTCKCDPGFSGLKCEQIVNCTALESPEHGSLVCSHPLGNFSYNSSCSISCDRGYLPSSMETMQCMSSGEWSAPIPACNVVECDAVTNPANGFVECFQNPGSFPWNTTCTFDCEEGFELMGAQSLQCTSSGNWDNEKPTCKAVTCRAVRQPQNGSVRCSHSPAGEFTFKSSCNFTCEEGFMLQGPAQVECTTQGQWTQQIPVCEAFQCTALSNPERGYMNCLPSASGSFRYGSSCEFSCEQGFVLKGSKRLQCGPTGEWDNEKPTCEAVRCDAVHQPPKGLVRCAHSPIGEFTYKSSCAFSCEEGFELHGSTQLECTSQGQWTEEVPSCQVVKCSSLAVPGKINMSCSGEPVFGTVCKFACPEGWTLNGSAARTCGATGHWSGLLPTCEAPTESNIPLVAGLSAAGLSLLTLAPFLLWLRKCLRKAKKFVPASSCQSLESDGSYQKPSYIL
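System: HUVEC, human umbilical vein endothelial cells; quantity: 3,000 cells/well; buffer or medium: EGM-2 medium, gelatin-coated wells; dosing: single-point compound dose; detection: immunofluorescence imaging; evaluation: % PE-positive cells; benchmarks: TNF-alpha, DMSO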
XiGFP reactiv: X-chromosome reactivation activator; 0.055% of 360,000 active; XiGFP mouse fibroblasts, % GFP-positive cells imaging, 3 d; cells co-treated with 5-aza-dC sensitizer; scaled so ellipticine positive control = 100%; AID 743238; activation, % at 7.58 µM;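 active means mean normalized replicate activation at least 10% and every replicate at or above 10%; inconclusive means only one of the two criteria met; inactive means mean below 10% and not all replicates reach 10%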
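Schedule: 3 d treatment, 15 min room-temperature fixation; system: 68-5-11 XiGFP fibroblast line; buffer or medium: DMEM plus 5-aza-dC sensitizer; control set: ellipticine 6 µM positive control; compound: one concentration, pinned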
Numbers stand for hits; – = inactive; ? = inconclusive; · = no result given; ! = a repeat was not active. This is one part of a sample in which hits are shown more often than they occur.

SMILES | E-sel inducer | XiGFP reactiv
C[C@H]1CN([C@@H](C)CO)C(=O)c2cc(NC(=O)Nc3ccc(C(F)(F)F)cc3)ccc2O[C@H]1CN(C)Cc1ccc(Oc2ccccc2)cc1 | – | –
C[C@H](CO)N1C[C@H](C)[C@@H](CN(C)C)Oc2ncc(C3=CCCC3)cc2C1=O | – | –
COC1=CC(=O)c2nc(Cl)ccc2C1=O | – | ?
COc1ccc(NC(=O)NC2(C(=O)N3CCOCC3)CCCCC2)cc1 | 39 | –
Cc1c(C(=O)N2CCN(S(=O)(=O)c3cc(F)ccc3F)CC2)oc2ccccc12 | 343 | –
Cc1cccc(CC(=O)c2c[nH]c3ccccc23)c1 | 74.6 | –
CNC(=O)C[C@H]1CC[C@H]2[C@H](COc3ccc(NC(=O)Nc4cc(C)cc(C)c4)cc3C(=O)N2C)O1 | – | –
C[C@@H]1CN([C@H](C)CO)C(=O)Cc2cc(NC(=O)c3ccncc3)ccc2O[C@H]1CN(C)S(C)(=O)=O | 447 | –
Cc1cc2nc(CSc3ccc(Cl)cc3)cc(=O)n2[nH]1 | · | –
C[C@H]1CN([C@@H](C)CO)C(=O)c2cc(NS(C)(=O)=O)ccc2O[C@@H]1CN(C)C(=O)Nc1ccccc1 | – | –
CNC(=O)C[C@@H]1CC[C@H]2[C@H](COc3ccc(NC(=O)NC(C)C)cc3C(=O)N2C)O1 | – | –
C[C@H]1CN([C@@H](C)CO)C(=O)c2cc(NS(=O)(=O)c3ccccc3)ccc2O[C@H]1CN(C)C(=O)Nc1cccc2ccccc12 | – | –
COc1ccc2c(c1)C(=O)N(c1ccccc1C)C(=O)C2(C)C | – | –
CCCNC(=O)N1CC2(CN(C(=O)c3ccncc3)C2)c2c([nH]c3cc(OC)ccc23)[C@@H]1CO | – | –
Cc1noc(C)c1S(=O)(=O)N(C)C[C@H]1Oc2ccc(NC(=O)Nc3ccc(F)cc3)cc2CC(=O)N([C@H](C)CO)C[C@@H]1C | 64 | –
CNC[C@H]1Oc2ccc(NS(=O)(=O)c3cn(C)cn3)cc2CC(=O)N([C@@H](C)CO)C[C@H]1C | – | –
Cc1nnc(N2C(=O)c3cccc4c([N+](=O)[O-])ccc(c34)C2=O)s1 | · | 27
O=C(NC1=NN(c2ccccc2)CC1)Nc1ccccc1F | – | 50
COc1ccc(CNC(=O)CN(C(=O)c2csnn2)c2ccc3c(c2)OCCO3)cc1 | – | –
C[C@@H]1CN([C@@H](C)CO)C(=O)c2ccccc2-c2ccccc2CO[C@H]1CN(C)C(=O)C1CC1 | – | –
CC(C)OC(=O)N(C)C[C@H]1OCc2cn(nn2)CCCC(=O)N([C@H](C)CO)C[C@H]1C | – | –
Cc1c(N(C)C(=O)COc2ccc3ccccc3c2)c(=O)n(-c2ccccc2)n1C | 42 | –
C[C@@H]1CN([C@H](C)CO)C(=O)c2cccc(NC(=O)C3CC3)c2O[C@H]1CN(C)CC1CC1 | 111 | –
COc1ccc(-c2nc3cc(C)c(Br)c(C)n3c2Cc2ccc(C)cc2)cc1OC | – | –
CC(C)(C)C(=O)Nc1nnc(SCc2ccc(F)cc2)s1 | – | ·
SMILES | E-sel inducer | XiGFP reactiv
CO[C@@H]1CN(C)C(=O)c2cc(NC(=O)C3CC3)ccc2OC[C@@H](C)N(CC2CC2)C[C@@H]1C | – | –
FC(F)(F)c1ccc2c(c1)NCC1CCCN21 (centres undefined) | – | –
Cc1ccc(SCc2cc(=O)n(C)[nH]2)cc1 | 82 | –
CC(=O)Oc1ccc(N2C(=O)c3cccc4c([N+](=O)[O-])ccc(c34)C2=O)cc1 | · | –
Cc1ccc(S(=O)(=O)Nc2ccc3c(c2)CC(=O)N([C@H](C)CO)C[C@@H](C)[C@H](CN(C)Cc2ccc(C(=O)O)cc2)O3)cc1 | – | –
C[C@H]1CN([C@@H](C)CO)C(=O)Cc2cc(NS(=O)(=O)c3ccccc3)ccc2O[C@@H]1CN(C)C(=O)NC1CCCCC1 | – | –
C[C@H](CO)N1C[C@H](C)[C@@H](CN(C)Cc2ccc(Oc3ccccc3)cc2)Oc2ccc(NC(=O)Nc3ccc(C(F)(F)F)cc3)cc2C1=O | 272.7 | –
COc1cccc2c1C(=O)c1c(O)c3c(c(O)c1C2=O)C[C@@](O)(C(=O)CO)C[C@@H]3O[C@H]1C[C@H](N)[C@H](O)[C@H](C)O1 | 58 | –
CCOC(=O)CSc1nc(C2CC2)cc(-c2ccc(Cl)cc2)c1C#N | – | –
C[C@H](CO)N1C[C@H](C)[C@@H](CN(C)S(=O)(=O)c2ccccc2)Oc2ccc(NC(=O)Nc3ccc(C(F)(F)F)cc3)cc2C1=O | 430.8! | –
FC(F)(F)c1ccc2c(c1)N1CCCC1CN2 (centres undefined) | 58 | –
COc1ccc(CNC(=O)C[C@H]2C[C@H]3c4cc(NC(=O)CN(C)C)ccc4O[C@H]3[C@@H](CO)O2)cc1 | – | –
C[C@@H]1CN([C@H](C)CO)C(=O)c2cc(NS(C)(=O)=O)ccc2O[C@@H]1CN(C)Cc1ccc(C(F)(F)F)cc1 | 110.3 | –
Cc1ccc(S(=O)(=O)N(C)C[C@@H]2Oc3ccc(N(C)C)cc3C(=O)N([C@@H](C)CO)C[C@@H]2C)cc1 | – | –
CCOC(=O)C1=C(N)n2c(s/c(=C\c3ccncc3)c2=O)=C(C(=O)OCC)C1c1ccncc1 (centres undefined) | · | –
C[C@@H]1CN([C@H](C)CO)C(=O)c2cc(NS(C)(=O)=O)ccc2O[C@H]1CN(C)C(=O)Nc1ccccc1 | 69 | –
C[C@H](CO)N1C[C@H](C)[C@H](CN(C)C(=O)NC2CCCCC2)Oc2ccc(NS(=O)(=O)c3ccccc3)cc2C1=O | 62.8 | –
CO[C@@H]1CN(C)C(=O)c2ccc(NS(C)(=O)=O)cc2OC[C@@H](C)N(C(=O)C2CCC2)C[C@@H]1C | – | –
Cc1ccccc1-c1cnc2c(c1)C(=O)N([C@@H](C)CO)C[C@H](C)[C@@H](CN(C)C(=O)CC1CC1)O2 | – | –
C[C@H](CO)N1C[C@H](C)[C@@H](CN(C)S(=O)(=O)c2cn(C)cn2)Oc2ccc(NC(=O)Nc3ccc(F)cc3)cc2CC1=O | 61 | –
Cc1noc(C)c1S(=O)(=O)Nc1ccc2c(c1)CC(=O)N([C@H](C)CO)C[C@H](C)[C@@H](CN(C)Cc1ccc(-c3ccccc3)cc1)O2 | 58 | –
Cc1noc(C)c1S(=O)(=O)N(C)C[C@H]1Oc2ccc(NC(=O)Nc3ccc(F)cc3)cc2CC(=O)N([C@H](C)CO)C[C@H]1C | – | –
COc1ccc(S(=O)(=O)Nc2ccc3c(c2)C(=O)N([C@@H](C)CO)C[C@@H](C)[C@@H](CN(C)C(=O)Nc2cccc4ccccc24)O3)cc1 | 53.0 | –
CO[C@H]1CN(C)C(=O)c2ccc(NS(C)(=O)=O)cc2OC[C@@H](C)N(Cc2cncnc2)C[C@H]1C | – | –
C[C@@H]1CN([C@H](C)CO)C(=O)c2cccc(NC(=O)Nc3ccc4c(c3)OCO4)c2O[C@H]1CN(C)C(=O)Nc1ccc(C(F)(F)F)cc1 | 38 | –
SMILES | E-sel inducer | XiGFP reactiv
C[C@H]1CN([C@@H](C)CO)C(=O)c2cc(NS(C)(=O)=O)ccc2O[C@@H]1CN(C)Cc1ccc(C(F)(F)F)cc1 | – | –
CCCN(C)C[C@H]1OCCCC[C@@H](C)Oc2ccc(NS(=O)(=O)c3cn(C)cn3)cc2C(=O)N([C@@H](C)CO)C[C@H]1C | – | –
C[C@@H]1CN([C@@H](C)CO)C(=O)c2cc(C3=CCCCC3)cnc2O[C@@H]1CN(C)C(=O)c1cccnc1 | – | –
CCC(C)(C)NC(=O)/C=C/c1ccccc1[N+](=O)[O-] | – | –
C[C@@H]1CN([C@H](C)CO)C(=O)Cc2cc(NC(=O)Cn3cnnn3)ccc2O[C@H]1CN(C)C(=O)Nc1ccc(C(F)(F)F)cc1 | 32 | –
C[C@@H]1CN([C@@H](C)CO)C(=O)c2cc(C#CC3CC3)cnc2O[C@@H]1CN(C)C(=O)c1ccncc1 | – | –
CN(C)C(=O)[C@H]1[C@H](CO)[C@H]2Cn3c(ccc(-c4ccncc4)c3=O)[C@H]2N1Cc1ccccc1 | – | –
